AHR activator: human AHR activation; AHR-responsive luciferase reporter cells, luminescence; AID 2796; P35869; activation, % at 5 µM; 2.5% of 320,000 active; in the data active means activation above about 47%;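 further: 0% = vehicle wells and 100% = reference agonist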
Target sequence (P35869 whole entry, looked up): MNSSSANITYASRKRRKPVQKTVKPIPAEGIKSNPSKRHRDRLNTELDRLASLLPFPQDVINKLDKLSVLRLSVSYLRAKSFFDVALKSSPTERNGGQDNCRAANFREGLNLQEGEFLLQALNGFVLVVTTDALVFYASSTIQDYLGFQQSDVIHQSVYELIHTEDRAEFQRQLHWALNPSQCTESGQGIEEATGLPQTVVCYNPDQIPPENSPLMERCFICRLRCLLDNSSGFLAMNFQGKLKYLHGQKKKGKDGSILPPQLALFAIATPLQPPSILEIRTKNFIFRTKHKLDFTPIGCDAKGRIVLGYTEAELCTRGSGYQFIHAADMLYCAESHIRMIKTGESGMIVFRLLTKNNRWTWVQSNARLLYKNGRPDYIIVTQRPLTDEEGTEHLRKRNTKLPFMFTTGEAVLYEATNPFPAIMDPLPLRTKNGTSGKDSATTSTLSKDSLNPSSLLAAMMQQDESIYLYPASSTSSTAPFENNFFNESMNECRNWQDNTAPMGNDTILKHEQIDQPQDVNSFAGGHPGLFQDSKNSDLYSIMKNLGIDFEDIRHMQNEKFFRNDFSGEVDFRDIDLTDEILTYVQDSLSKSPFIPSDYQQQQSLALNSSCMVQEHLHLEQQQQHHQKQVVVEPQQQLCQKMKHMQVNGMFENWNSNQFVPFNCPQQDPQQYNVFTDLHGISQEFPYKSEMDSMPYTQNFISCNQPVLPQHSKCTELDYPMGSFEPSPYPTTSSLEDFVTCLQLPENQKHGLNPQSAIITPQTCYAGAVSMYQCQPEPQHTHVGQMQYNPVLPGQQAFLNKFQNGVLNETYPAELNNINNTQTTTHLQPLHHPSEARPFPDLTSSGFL
Hsp70 act: transcriptional activators of Hsp70; HeLa Hsp70 promoter luciferase reporter, luminescence; scaled: vehicle 0, proteasome-inhibitor control 100%; activation, % at 10 µM; 0.04% of 200,000 active; AID 1203;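 active means activation above the mean across all tested compounds plus 3 SD, cutoff set per campaign, cut at about 5.5% in these data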;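 further: 100% = MG132 at 30 µM as the positive control and 0% = DMSO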
STAT3 act-1: STAT3 signaling activation; U3A cells, IL-6 STAT3-luciferase reporter, luminescence; 100% = signal with IL-6 EC80 alone; activation (% of control), % at 5.6 µM; 0.91% of 190,000 active; AID 871;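 active means activation above the screen-wide mean of compound activation plus 3 SD, cut at about 130% in these data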;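 further: 0% = background luminescence of wells with medium and substrate only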
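Test system: STAT3-luciferase reporter U3A cells; Detection: reporter luminescence signal; Times: 1 h compound pre-exposure, 6 h IL-6 stimulation, 37 °C; Benchmarks: IL-6-only high control; Also added: IL-6 stimulus at 33 ng/mL final.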
HSF1 inhib: HSF1 inhibition; NIH3T3-HGL HSE-luciferase, MG132-induced, luminescence 8 h; active compounds read low; 0.77% of 300,000 active; activity change, negative = inhibition, % at 7.5 µM (by protocol);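 active means more than half of replicate wells show activity change below -50%, luminescence cut by over half; inconclusive means some wells, but at most half, below -50%; inactive means no replicate well below -50%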;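 further: luciferase reports HSF-1 transcriptional activity via heat shock element; 0% = median of DMSO wells and -100% = zero luminescence signal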
PolyA inh: blocks polyadenylation in yeast reporter cells; S. cerevisiae SKY197-pL101 polyadenylation reporter, beta-gal luminescence; efflux-impaired pdr1/pdr3 knockout yeast; score 100 = 6 SD above DMSO; activity score, % at 12 µM; 0.02% of 300,000 active;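 active means lowest replicate activity score at least 50, where 100 means six control SD above control mean; inconclusive means lowest score under 50 but half or more replicates reach 50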;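 further: yeast exposed to compound for 9 h at 30 °C; higher score means more reporter readthrough which indicates perturbed polyadenylation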
PERK inhibitor: human PERK inhibition, primary cell-based screen; Q9NZJ5; CHO PERK-DD fusion, SEAP luminescence translation reporter; inhibition, % at 5.6 µM; 0.17% of 220,000 active;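 active means inhibition above the mean inhibition of all tested compounds plus 3 SD, set separately per screening campaign, cut at about 2.9% in these data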;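 further: PERK kinase domain activated by AP20187 dimerizer at 100 nM; 0% = DMSO with dimerizer and 100% = rapamycin at 8.4 µM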
STAT3 act-2: confirmation of STAT3 signaling activators | U3A STAT3-luciferase reporter, IL-6 potentiation, luminescence; U3A cells lack STAT1; 100 means same as IL-6 alone | AID 1267 | 64% of 1,200 active | shares compounds with STAT3 act-1 | potentiation (% of control), % at 5.7 µM;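 active means percent activation of the STAT3 luciferase reporter above a set limit taken from the earlier primary screen, cut at about 130% in these data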;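 further: 0% = background signal of medium plus substrate and 100% = median of IL-6 with DMSO wells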
NFkB act STAT3ct: counter-screen for STAT3 activators: NF-kappaB activation. human cells, NF-kappaB reporter activation. activation (% of control), % at 5.7 µM. shares compounds with STAT3 act-1. 11% of 1,200 active; in the data active means activation above about 120%;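 further: reporter induced by TNF-alpha stimulation; 100% = median of stimulated DMSO wells and 0% = no signal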
STAT1 act STAT3c: STAT1 activation in STAT3 activator counter-screen; 13% of 1,200 active; shares compounds with STAT3 act-1; NIH 3T3 STAT1-luciferase reporter, IFN-gamma, luminescence; activation (% of control), % at 5.7 µM;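 active means activation above the solvent-only control well mean plus 3 SD, set per screening run, cut at about 120% in these data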;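 further: 100% = IFN-gamma with DMSO median signal so 100% means no change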
The depositor's hits bear a star; ? = inconclusive; . = not tested or not shown. Sampled rows, rich in hits. Any-hit rate of the full collection: about 3.6%.

SMILES	AHR activator	Hsp70 act	STAT3 act-1	HSF1 inhib	PolyA inh	PERK inhibitor	STAT3 act-2	NFkB act STAT3ct	STAT1 act STAT3c
O=C(CC(Nc1cccc(Cl)c1Cl)C(=O)O)c1ccccc1 (stereo unspecified)	10	0	140*	21	6	1	149*	107	115
COCCSc1ccccc1C(=O)NCCc1ccccc1	15	0	138*	-2	-20	1	149*	106	97
CCc1ccc(/C(C)=N/NC(=O)c2ccccn2)cc1	14	0	111	-1	18	1	.	.	.
O=C(Cc1coc2ccc3ccccc3c12)Nc1nnc(C2CC2)s1	69*	0	153*	-9	-5	0	148*	81	94
O=C(c1ccccc1)c1cccc(NC(=O)c2ccco2)c1	0	1	101	16	1	0	.	.	.
COc1cc(/C=C2\SC(N)=NC2=O)ccc1OCC(=O)Nc1ccc(C)cc1	21	0	643*	-15	0	0	435*	130*	85
Cn1c(=O)c(-c2ccccc2)nc2ccccc21	55*	0	141*	-2	7	2	117	107	103
Clc1cccc(Cl)c1CSc1cc2c(nn1)-c1ccccc1CC2	1	0	95	5	-36	2	.	.	.
COc1cc(/C=N/N2C(C)CCCC2C)cc(Br)c1O (stereo unspecified)	1	0	110	-1	17	1	.	.	.
CCOc1ccc(OCC(=O)Nc2ccc(OC)cc2[N+](=O)[O-])cc1	0	0	88	-10	-1	1	.	.	.
COCCNc1nnc(SCC(=O)c2c[nH]c3ccccc23)s1	26	0	141*	-2	-6	0	136*	104	97
N/C(=N\OC(=O)c1cc(Cl)ccc1Cl)c1cccnc1	34	0	163*	14	-14	0	152*	121*	135*
Clc1cccc(Cl)c1Cn1cnc2c(N3CCCCCC3)ncnc21	1	0	138*	2	-8	0	139*	105	103
Cc1ccc2[nH]c(C(=O)O)c(NC(=O)CN3CCN(c4cccc(C)c4C)CC3)c2c1	17	0	147*	-10	-6	0	132	99	103
CCOc1ccc(NC(=O)C(C)Oc2ccccc2C(=O)Nc2ccc(C)c(Cl)c2)cc1 (stereo unspecified)	39	0	149*	5	-8	0	137*	111	103
Cc1nn(CC(=O)NCc2cc3ccccc3[nH]2)c(C)c1[N+](=O)[O-]	23	0	138*	9	22	1	161*	104	89
Cc1ccc(NC2CCCN(C(=O)C3CCCC3)C2)cc1C (stereo unspecified)	34	.	.	-6	-4	.	.	.	.
COc1ccc(NC(=O)c2[nH]c(C)c(C(C)=O)c2C)cc1	61*	0	143*	13	-6	0	159*	121*	129*
COc1ccc2c(Cl)c(C(=O)N/N=C3\CCCC(=O)C3)sc2c1	3	0	119	1	-4	0	.	.	.
COc1ccc(-c2csc(NC(=O)CSC(C)C(=O)Nc3cc(C)on3)n2)cc1OC (stereo unspecified)	4	.	.	.	.	.	.	.	.
Oc1c(Cl)cc(Cl)cc1C1=NNC(c2ccc(Cl)cc2)C1 (stereo unspecified)	.	0	152*	.	.	0	147*	107	98
O=C(CCNS(=O)(=O)c1ccccc1)NNC(=O)c1cccc(Cl)c1	-1	.	.	.	.	.	.	.	.
CCOc1cc(C(=O)NC)cc(Br)c1OC	2	0	95	-4	-4	1	.	.	.
CCc1ccc(OCC(=O)NNC(=O)C2CCC2)cc1	1	.	.	0	-3	.	.	.	.
OC(CCc1cccc(Cl)c1)c1cccs1 (stereo unspecified)	0	.	.	26	3	.	.	.	.
SMILES	AHR activator	Hsp70 act	STAT3 act-1	HSF1 inhib	PolyA inh	PERK inhibitor	STAT3 act-2	NFkB act STAT3ct	STAT1 act STAT3c
COc1ccc(CN2CCN(S(=O)(=O)c3ccc(C)cc3)CC2)cc1Br	0	0	144*	-41	1	0	137*	108	107
CCN(CC)P(=O)(Nc1ccc(C)cc1Br)c1ccc(N(C)C)cc1NC(=O)c1ccco1 (stereo unspecified)	49*	-1	150*	0	3	0	144*	103	111
Oc1ccc(Br)cc1-c1cc(-c2ccccc2Cl)[nH]n1	47	.	.	0	0	0	.	.	.
CCC(C)(C)n1nnnc1CN1CCc2ccccc21	13	0	145*	-6	16	0	126	105	103
O=C(CCN1C(=O)c2ccccc2S1(=O)=O)NCc1ccccc1	0	.	.	0	2	.	.	.	.
COc1ccc(C(=O)CCC(=O)N2CCN(c3cc(C)ccc3C)CC2)cc1	-2	.	.	3	7	.	.	.	.
C=CCOn1c(=O)c(-c2ccccc2)[n+]([O-])c2ccccc21	1	0	108	6	-4	0	.	.	.
c1ccc2c(c1)[nH]c1c(N3CCOCC3)ncnc12	37	0	140*	.	-4	1	134*	94	73
Cc1ccc(NC(=O)CN(C)C(=O)CNC(=O)c2sc3ccccc3c2Cl)cc1	11	.	.	29	1	.	.	.	.
CCOC(=O)c1cnc(-c2ccccc2)nc1N(C)C	33	0	173*	13	1	-1	155*	116	136*
Oc1ccc(Nc2nc(-c3ccccc3)nc3ccccc23)cc1	3	.	.	5	-19	.	.	.	.
COc1ccc(-c2ccc(=O)n(Cc3ccc([N+](=O)[O-])cc3)n2)cc1	8	0	134*	3	5	0	.	.	.
COC(=O)C1=C(CS(=O)(=O)c2cc(Cl)ccc2OC)NC(=O)NC1c1ccc(O)c(OC)c1 (stereo unspecified)	2	.	.	-1	11	.	.	.	.
CC(C)(C)C1CCC(=NNC(=O)CC(=O)NCc2ccccc2)CC1 (stereo unspecified)	3	0	103	3	-2	1	.	.	.
COc1cccc(C(=O)NC(=S)Nc2ccccc2N2CCCC2)c1	49*	0	147*	1	-19	0	141*	106	93
Cc1ccc(C)c(S(=O)(=O)Nc2cc(SCC(=O)O)c(O)c3ccccc23)c1	31	0	143*	.	.	0	146*	105	108
O=P1(O)C=C(c2ccccc2)OC(c2ccccc2)=C1	17	0	136*	10	2	0	145*	118	127*
COc1ccc2oc(=Nc3ccc(C(=O)O)cc3)c(C(=O)NCc3ccco3)cc2c1	3	0	101	-4	-1	0	.	.	.
